Not all results are given here.
Apaf1 activ = activates human Apaf-1 apoptosome; O14727; Apaf-1 apoptosome caspase-3 activation, DEVD-Rh110 fluorescence; stronger effect = lower value; activity change, negative = activation, % at 20 µM; hit rate 0.31% among 330,000;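 active means activity change at or below -40% at 20 µM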
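Schedule: 30 min preincubation, 50 min reaction, room temperature / System: biochemical Apaf-1 apoptosome reconstitution / Medium: 20 mM HEPES pH 7.5 with CHAPS, BSA / Evaluation: Caspase-3 cleavage activity downstream of Apaf-1 activation / Detection: Caspase-3-released Rh110 fluorescence, 540 nm emission, 480 nm excitation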
Rh110 interf act = Rh110 signal interference in Apaf-1 activator counter-screen; shares compounds with Apaf1 activ; Rh110 fluorescence interference, quenched caspase reaction, Ex480/Em540; fluorescence interference (activity change), % at 20 µM, hits read low; 980 tested, under 10 active; AID 504616;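 active means mean activity change at or below -40% when tested at 20 µM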
Apaf-1 act conf = confirmation of human Apaf-1 activators. shares compounds with Apaf1 activ. reconstituted apoptosome caspase-3 activity, DEVD-Rh110 fluorescence; stronger effect = lower value. activity change, negative = activation, % at 20 µM. hit rate 5% among 980. AID 504617;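 active means mean activity change at or below -40%, meaning activation of 40% or more, at 20 µM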
Starred values were filed as active, the others as inactive.

COCCCNC(=O)c1ccc2c3c(onc13)-c1ccccc1C2=O was read as Apaf1 activ 80.0.
`C[n+]1ccccc1/C=N/O` gave Apaf1 activ -0.1.
Screening O=C(CN1CCN(Cc2ccccc2)CC1)Nc1cccc(S(=O)(=O)N2CCCCCC2)c1 returned Apaf1 activ -173.5*, Rh110 interf act 10.5 and Apaf-1 act conf 14.7.
CCN1CCN(c2cc(N3CCN(C(=O)c4ccco4)CC3)c3c4c(onc24)-c2ccccc2C3=O)CC1 was read as Apaf1 activ 41.8.
`O=C(Cc1cc(=O)[nH][nH]1)N/N=C/c1cccc(Cl)c1Cl` gave Apaf1 activ 47.5.
Screening COC(=O)c1c(C(C)=O)c(C)n(C)c1C returned Apaf1 activ -343.1*, Rh110 interf act -1.3 and Apaf-1 act conf 10.9.
For CCOc1ccccc1NC(=O)C(CC(C)C)NC(=O)C1CCCCC1 (centres undefined) the results were Apaf1 activ -53.1*, Rh110 interf act 1.7 and Apaf-1 act conf -1.0.
`COc1ccc(NC(=O)CCl)cn1` gave Apaf1 activ 67.2.
For COc1cccc(-c2cc(C(F)(F)F)n3nc(N)nc3n2)c1 the results were Apaf1 activ -44.3*, Rh110 interf act -10.6 and Apaf-1 act conf 10.0.
For COc1ccc2c(-c3ccc(OCCN4CCCCC4)cc3)c(-c3ccccc3OC)sc2c1 the results were Apaf1 activ 60.0.
C=C(C)Cn1c(NCCOC)nc2c1c(=O)[nH]c(=O)n2C was read as Apaf1 activ -40.3*, Rh110 interf act 1.4 and Apaf-1 act conf 4.1.
For C#CCOCCOCCOCCNc1nc(N2CCN(C(=O)CCCCCCCCCCNC(=O)Cn3cc(CCCCCN)nn3)CC2)nc(N2CCN(C(=O)CCCCCCCCCCNC(=O)[C@H]([C@@H](C)CC)n3cc(CCCCN=C(N)N)nn3)CC2)n1 the results were Apaf1 activ 85.4.
`c1ccc2c(c1)CCN(C1=Nc3cccc4cccc1c34)C2` gave Apaf1 activ 42.9.
Screening Cc1ccc(Nc2nc(N)c([N+](=O)[O-])c(NCc3ccco3)n2)cc1 returned Apaf1 activ -443.2*, Rh110 interf act 13.4 and Apaf-1 act conf 17.0.
`COc1ccc(C(C[N+](=O)[O-])c2c(C)[nH]n(-c3ccccc3)c2=O)cc1` (centres undefined) gave Apaf1 activ 95.8.
Screening CN(C)CCCNC(=O)C[C@H]1C[C@H](C(=O)N2CCCCC2)[C@@]2(CCc3ccccc3)c3[nH]c4ccc(Cl)cc4c3CCN2C1=O returned Apaf1 activ 73.8.
For Cc1c(C(=O)N(CCc2ccccc2)Cc2ccccc2)cccc1[N+](=O)[O-] the results were Apaf1 activ 41.3.
CC(C)N1CCN(Cc2cnc(-c3ccccc3)s2)CC1CCO (centres undefined) was read as Apaf1 activ -45.5*, Rh110 interf act 0.1 and Apaf-1 act conf 8.8.
O=C1c2c(O)ccc(O)c2C(=O)c2c(NCCNCCO)ccc(NCCNCCO)c21 was read as Apaf1 activ 78.4.
Cc1ccc(S(=O)(=O)N2CCN(C(=O)COC(=O)c3ccc([N+](=O)[O-])o3)CC2)c(C)c1 was read as Apaf1 activ 59.3.
`CN(Cc1ccc(Cl)c(Cl)c1)C(=O)c1cccc(S(=O)(=O)N2CCN(Cc3ccccc3)CC2)c1` gave Apaf1 activ 71.8.
Screening COc1cccc(-c2sc3ccccc3c2-c2ccc(OCCN(C)C)cc2)c1 returned Apaf1 activ 75.5.
Screening CC(C)N=c1cc2n(-c3ccc(Cl)cc3)c3ccccc3nc-2cc1Nc1ccc(Cl)cc1 returned Apaf1 activ 68.2.
For COc1cc(OC)c2c(-c3ccccc3)cc(=O)oc2c1C(CCN1CCCC1)c1ccc2c(c1)OCO2 (centres undefined) the results were Apaf1 activ 49.0.
Screening Cn1c(SCC(=O)NNC(=O)c2ccccc2)nnc1C(F)(F)F returned Apaf1 activ -96.9*, Rh110 interf act -1.6 and Apaf-1 act conf 7.6.
`COc1ccc(-n2c(C)cc(/C=N/Nc3nnc(C)n3N)c2C)cc1` gave Apaf1 activ 52.6.
`CC(C)(C)NC(=O)c1cc(-c2ccc3c(c2)OCO3)nc2ccccc12` gave Apaf1 activ -71.3*, Rh110 interf act 4.0 and Apaf-1 act conf 1.1.
Screening C=CCNC(=O)c1c(N)n(-c2cccc(S(N)(=O)=O)c2)c2nc3ccccc3nc12 returned Apaf1 activ 60.9.
`CC1=[N+](C)c2ccc3ccccc3c2C1(C)C` gave Apaf1 activ 41.9.
Screening COC(=O)C1=C(C)N(Cc2ccccc2)C(=NCC(C)C)N[C@H]1c1cccc(F)c1 returned Apaf1 activ 43.8.
CCc1ccc(NC2=CC(=O)C(=O)c3ccccc32)cc1 was read as Apaf1 activ 91.7.

Source: PubChem BioAssay (Sanford-Burnham Center for Chemical Genomics)
